Experimental data reported in ChEMBL document CHEMBL3044526, “Synthesis, fungicidal activity, and QSAR of pyridazinonethiadiazoles” (2002).

The compounds below were run on Puccinia recondita (assay: Antifungal activity against Puccinia recondita wheat leaves treated as foliar spray after 10 days relative to triadimefon).
Type: functional
Procedure, shortened: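 Susceptible wheat cv. Ming-Xian 169 (10 germinating seeds per pot) was grown in a greenhouse at 15-20 °C and inoculated with P. recondita, then held 24 h in a moist chamber. Once the leaves were dry, each pot got a 10 mL spray of compound solution. Percent disease control versus untreated pots was scored 10 days later, in triplicate. Triadimefon (100 ppm) was run alongside. D = lg[a/(100−a)] − lg Mw.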
With `Cc1cc(=O)c(-c2nnc(Nc3cccc(C(F)(F)F)c3)s2)nn1-c1ccccc1Cl` the “inhibition (INH)” value was 70%. In the case of `Cc1cc(=O)c(-c2nnc(Nc3ccccc3F)s2)nn1-c1ccccc1Cl`, the “inhibition (INH)” value is reported as 10%. For `Cc1cc(=O)c(-c2nnc(Nc3ccccc3)s2)nn1-c1ccccc1Cl`, the “inhibition (INH)” value was 10%. `Cc1cc(=O)c(-c2nnc(Nc3ccccc3F)s2)nn1-c1ccccc1` was tested, and the “inhibition (INH)” value was 50%. In the case of `Cc1cc(=O)c(-c2nnc(Nc3cccc(C(F)(F)F)c3)s2)nn1-c1ccccc1`, the “inhibition (INH)” value is reported as 60%. With `Cc1cc(=O)c(-c2nnc(Nc3cccc(C(F)(F)F)c3)s2)nn1-c1c(Cl)cccc1Cl` the “inhibition (INH)” value was 50%. `Cc1cc(=O)c(-c2nnc(Nc3ccccc3F)s2)nn1-c1c(Cl)cccc1Cl` was tested, and the “inhibition (INH)” value was 30%. For `Cc1cc(=O)c(-c2nnc(Nc3cccc(C(F)(F)F)c3)s2)nn1-c1ccc(Cl)cc1`, the “inhibition (INH)” value was 60%. For `Cc1cc(=O)c(-c2nnc(Nc3ccccc3F)s2)nn1-c1ccc(Cl)cc1`, the “inhibition (INH)” value was 50%. In the case of `Cc1cc(=O)c(-c2nnc(Nc3ccccc3F)s2)nn1-c1cc(Cl)c(Cl)cc1Cl`, the “inhibition (INH)” value is reported as 60%. `Cc1cc(=O)c(-c2nnc(Nc3cccc(C(F)(F)F)c3)s2)nn1-c1cc(Cl)c(Cl)cc1Cl` was tested, and the “inhibition (INH)” value was 70%. For `Cc1ccc(-n2nc(-c3nnc(Nc4cccc(C(F)(F)F)c4)s3)c(=O)cc2C)c(C)c1`, the “inhibition (INH)” value was 90%. `Cc1ccc(-n2nc(-c3nnc(Nc4ccccc4F)s3)c(=O)cc2C)c(C)c1` was tested, and the “inhibition (INH)” value was 90%. For `Cc1cc(=O)c(-c2nnc(Nc3ccccc3F)s2)nn1-c1ccc(Cl)cc1Cl`, the “inhibition (INH)” value was 80%. In the case of `Cc1cc(=O)c(-c2nnc(Nc3cccc(C(F)(F)F)c3)s2)nn1-c1ccc(Cl)cc1Cl`, the “inhibition (INH)” value is reported as 90%. With `Cc1cc(=O)c(-c2nnc(Nc3ccccc3)s2)nn1-c1ccc(Cl)cc1Cl` the “inhibition (INH)” value was 20%.
